Measured values taken from ChEMBL document CHEMBL3588803, “Design, synthesis and pharmacology of 1,1-bistrifluoromethylcarbinol derivatives as liver X receptor β-selective agonists” (Bioorg Med Chem Lett, 2015).

How the values were obtained:
[1] = Plasma concentration in CE-2 chow diet-fed golden Syrian hamster at 100 mg/kg, po after 4 hrs by HPLC-LC-MS/MS method; assay type: ADME, organism-based, Mesocricetus auratus
In short: (§1)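 Hamsters on chow diet received a single oral dose of 100 mg/kg. Heparin plasma was drawn from a forearm vein at 0.5, 1, 2, 3, 4, 6, 8, 10 and 24 h after dosing. Concentrations of parent drug and its carboxylic acid metabolite were measured in plasma.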

[2] = Plasma concentration in CE-2 chow diet-fed golden Syrian hamster at 100 mg/kg, po after 24 hrs by HPLC-LC-MS/MS method; assay type: ADME, organism-based, Mesocricetus auratus; in short: as §1
[3] = Plasma concentration in CE-2 chow diet-fed golden Syrian hamster assessed as 4-(4-(1,1,1,3,3,3-Hexafluoro-2-hydroxypropan-2-yl)-2,6-di-n-propylphenoxy)-butanoic acid level at 100 mg/kg, po after 2 hrs by HPLC-LC-MS/MS method; assay type: ADME, organism-based, Mesocricetus auratus; conditions: in vivo; in short: as §1
[4] = Plasma concentration in CE-2 chow diet-fed golden Syrian hamster assessed as 4-(4-(1,1,1,3,3,3-Hexafluoro-2-hydroxypropan-2-yl)-2,6-di-n-propylphenoxy)-butanoic acid level at 100 mg/kg, po after 10 hrs by HPLC-LC-MS/MS method; assay type: ADME, organism-based, Mesocricetus auratus; conditions: in vivo; in short: as §1
[5] = Plasma concentration in CE-2 chow diet-fed golden Syrian hamster assessed as 4-(4-(1,1,1,3,3,3-Hexafluoro-2-hydroxypropan-2-yl)-2,6-di-n-propylphenoxy)-butanoic acid level at 100 mg/kg, po after 24 hrs by HPLC-LC-MS/MS method; assay type: ADME, organism-based, Mesocricetus auratus; conditions: in vivo; in short: as §1
[6] = Cmax in CE-2 chow diet-fed golden Syrian hamster at 100 mg/kg, po after 6 hrs by HPLC-LC-MS/MS method; assay type: ADME, organism-based, Mesocricetus auratus; set-up: dose 100 mg/kg, route oral; conditions: in vivo; in short: as §1
[7] = test system: Hamster; test: Increase in ABCG5 gene expression in Bio F1B hamster intestine at 30 mg/kg, po; assay type: functional, Cricetinae
In short: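 Bio F1B hamsters were fed a high-fat, high-cholesterol diet and dosed orally. Gene expression was measured in intestine (ABCA1, ABCG5, ABCG8) and in peripheral blood (ABCA1).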

[8] = test system: Hamster; test: Hypolipidemic effect in Bio F1B hamster fed with high fat and cholesterol diet assessed as LDL-cholesterol level at 100 mg/kg, po relative to control; assay type: functional, Cricetinae
[9] = test system: Hamster; test: Effect in lipid profiles in Bio F1B hamster fed with high fat and cholesterol diet assessed as triglyceride level at 100 mg/kg, po relative to control; assay type: organism-based; conditions: cricetinae, in vivo
[10] = test system: Hamster; test: Hypolipidemic effect in Bio F1B hamster fed with high fat and cholesterol diet assessed as lipid-accumulation area in aortic arch at 10 mg/kg, po relative to control; assay type: functional, Cricetinae
[11] = test system: Hamster; test: Hypolipidemic effect in Bio F1B hamster fed with high fat and cholesterol diet assessed as lipid-accumulation area in aortic arch at 30 mg/kg, po relative to control; assay type: functional, Cricetinae

concentration at 4 h [1]: 290 nM
concentration at 24 h [2]: 100 nM
Cp [3]: 375 ng/mL
Cp [4]: 560 ng/mL
Cp [5]: 528 ng/mL
Cmax [6]: 600 nM
Activity [9]: 112%
Structure (SMILES): CCCc1cc(C(O)(C(F)(F)F)C(F)(F)F)cc(CCC)c1OCCCCN1C(=O)NC(C)(c2ccc(OC(C)C)cc2)C1=O (stereo unspecified)
fold change (FC) [7]: 1.5
Activity [8]: 45%
Activity [10]: 86%
Activity [11]: 84%
